Screening results (PubChem BioAssay)
This excerpt belongs to a sample that is enriched for hits.
HCT116 bCat-KO = primary screen for growth suppressors in beta-catenin knockout HCT116 cells (colon tumor, human); HCT116 beta-catenin knockout viability, CellTiter-Glo, 60 h; active compounds read low; viability, % at 10 µM; 1.5% of 140,000 active;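 active means viability at or under a set limit, the compound median less 4 SD, cut at about 6% in these data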;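 further: 0% = Hyamine 1622 control at 20 µM and 100% = untreated cell control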
Lung fibro prol = antiproliferative effect on LL 47 fibroblasts – human, LL 47 cells, CellTiter-Glo luminescence, primary screen; LL 47 human lung fibroblast viability, ATP luminescence; active compounds read low; viability, % at 10 µM; 1.1% of 85,000 active; AID 719, 2007;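 active means viability at or below 50% in the single dose screen; inactive means viability above 50%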;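 further: compound exposure lasted 72 h before the ATP readout; 100% = median luminescence of untreated cell-only wells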
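Material: Human LL 47 lung fibroblast cells | Input: 1,150 cells/well | Buffer or medium: IMEM plus 15% FBS | Compound dosing: 0.1% DMSO in all compound wells | Times: Overnight cell rest, 72 h compound treatment at 37 °C | Signal: CellTiter-Glo luminescence measuring cellular ATP | Measure: % viability versus median cells-only luminescence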
H69AR inhibit = proliferation blockers of H69AR lung cancer cells, primary screen, cell-based, human, 86K library | H69AR lung tumor viability, ATP luminescence, 72 h; active compounds read low | viability, % at 10 µM | 6% of 85,000 active;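 active means viability at or below 40%; inactive means viability above 40%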;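 further: multidrug resistant small cell line overexpressing MRP-1 efflux transporter; 100% = mean luminescence of untreated control wells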
PTEN del growth = growth suppression of PTEN-null HCT116, primary screen, cell-based, CellTiter-Glo | HCT116 PTEN-null viability, 60 h; active compounds read low | viability, % at 10 µM | 1.2% of 140,000 active | AID 827, 2007;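 active means viability at or below a set limit, 4 SD under the median of all tested compounds, cut at about 3.7% in these data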;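 further: PTEN knockout HCT116 line with beta catenin targeted HCT116 as companion control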
HUVEC prolif 384 = inhibitors of HUVEC proliferation, primary screen, cell-based, 384-well; CellTiter-Glo luminescence, 72 h; active compounds read low; viability, % at 10 µM (by protocol); 1.1% of 86,000 active;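 active means viability at or below 30%; inactive means viability above 30%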;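 further: 100% = median luminescence of DMSO-only cell control wells on each plate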
Active calls of the source: *.

Results for CC(Sc1nnc(-c2cccs2)n1-c1ccccc1)C(=O)NCc1ccc2c(c1)OCO2 (configuration not stated) ?
HCT116 bCat-KO: 95; Lung fibro prol: 103; H69AR inhibit: 39*; PTEN del growth: 94; HUVEC prolif 384: 102

How did CCCCOc1ccc(C(=O)Nc2ccc(N3CCN(C)CC3)cc2)cc1 do in these assays?
HCT116 bCat-KO: 1.5*; Lung fibro prol: 28*; H69AR inhibit: 23*; PTEN del growth: 1.8*; HUVEC prolif 384: 32

Results for Cc1cc(C(=O)N/N=C/c2ccc(Cl)c([N+](=O)[O-])c2)c(C)n1-c1ccc(F)cc1 ?
HCT116 bCat-KO: 3.1*; PTEN del growth: 2.5*

How did COc1cc(/C=N/NC(=O)CCC(=O)NCc2ccccc2)cc(OC)c1OC do in these assays?
HCT116 bCat-KO: 0.4*; PTEN del growth: 0.3*

What do the screens show for `COc1cc2c(cc1OC)C(c1ccc(-c3cc(Cl)ccc3Cl)o1)=NCC2`?
HCT116 bCat-KO: 7; Lung fibro prol: 84; H69AR inhibit: 56; PTEN del growth: 3.3*; HUVEC prolif 384: 77

How did CCCc1ccc(Oc2c(-c3ccc(O)c(C)c3O)n[nH]c2C)cc1 do in these assays?
HCT116 bCat-KO: 87; Lung fibro prol: 96; H69AR inhibit: 21*; PTEN del growth: 84; HUVEC prolif 384: 24*

Results for Cc1cccc(N2C(=O)CCC2=O)n1 ?
HCT116 bCat-KO: 91; PTEN del growth: 91

Results for Cc1nc2ccccn2c(=O)c1CCN1CCC(C(=O)c2ccc(F)cc2)CC1 ?
HCT116 bCat-KO: 80; Lung fibro prol: 90; H69AR inhibit: 89; PTEN del growth: 81; HUVEC prolif 384: 88

How did Clc1ccc(Cl)c(OCc2cc(-c3ccccc3Cl)on2)c1 do in these assays?
HCT116 bCat-KO: 31; PTEN del growth: 46

Results for CC(C)C(NS(=O)(=O)c1ccc2c(c1)OCCCO2)C(=O)O (configuration not stated) ?
HCT116 bCat-KO: 83; PTEN del growth: 87

Results for COc1cc(OC)cc(C(=O)Nc2ccc(-c3nc4ccccc4o3)cc2)c1 ?
HCT116 bCat-KO: 77; Lung fibro prol: 108; H69AR inhibit: 30*; PTEN del growth: 69; HUVEC prolif 384: 35

Results for Cc1ccc(NC(=O)c2ccc(C(C)(C)C)cc2)cc1[N+](=O)[O-] ?
HCT116 bCat-KO: 86; PTEN del growth: 84

Results for O=c1c2ccccc2nnn1CSc1nnc(COc2ccc(Cl)cc2)n1Cc1ccco1 ?
HCT116 bCat-KO: 91; Lung fibro prol: 86; H69AR inhibit: 71; PTEN del growth: 65; HUVEC prolif 384: 76

What do the screens show for `O=c1c2c3nc4ccccc4nc3n(/N=C/c3ccco3)c2ncn1CCC1=CCCCC1`?
Lung fibro prol: 97; H69AR inhibit: 74; HUVEC prolif 384: 29*

Results for CCOc1cc(C)c(Cl)cc1S(=O)(=O)n1cnc2ccccc21 ?
HCT116 bCat-KO: 98; Lung fibro prol: 97; H69AR inhibit: 39*; PTEN del growth: 88; HUVEC prolif 384: 77

What do the screens show for `CC(NCc1ccc(-c2ccccc2)cc1)C(O)c1ccccc1` (configuration not stated)?
HCT116 bCat-KO: 2.8*; PTEN del growth: 6

What do the screens show for `C=CCn1c(=N)n(CC(O)COc2ccccc2OC)c2ccccc21` (configuration not stated)?
HCT116 bCat-KO: 60; Lung fibro prol: 94; H69AR inhibit: 75; PTEN del growth: 75; HUVEC prolif 384: 79

What do the screens show for `CC(C)(C)c1ccc(Cn2cnc(-c3ccc([N+](=O)[O-])cc3)c2)cc1`?
HCT116 bCat-KO: 33; PTEN del growth: 48

How did Cc1ccc(NC(=O)CSc2nnc(-c3ccc(S(=O)(=O)N4CCOCC4)cc3)n2C)cc1 do in these assays?
HCT116 bCat-KO: 99; Lung fibro prol: 97; H69AR inhibit: 98; PTEN del growth: 109; HUVEC prolif 384: 102

What do the screens show for `O=C(N/N=C/c1cccs1)C1COc2ccccc2O1` (configuration not stated)?
HCT116 bCat-KO: 81; Lung fibro prol: 95; H69AR inhibit: 24*; PTEN del growth: 79; HUVEC prolif 384: 69

What do the screens show for `CCOc1ccc(N2C(=O)c3ccc(C(=O)OCc4c(C)noc4C)cc3C2=O)cc1`?
HCT116 bCat-KO: 99; Lung fibro prol: 72; H69AR inhibit: 36*; PTEN del growth: 98; HUVEC prolif 384: 42

How did COc1ccc2[nH]c3c(N4CCN(Cc5ccc6c(c5)OCO6)CC4)ncnc3c2c1 do in these assays?
HCT116 bCat-KO: 11; Lung fibro prol: 90; H69AR inhibit: 49; PTEN del growth: 8; HUVEC prolif 384: 54

How did COCCn1c(=S)[nH]c2cc(C(=O)N3CCN(c4ccc(F)cc4)CC3)ccc2c1=O do in these assays?
HCT116 bCat-KO: 89; Lung fibro prol: 92; H69AR inhibit: 35*; PTEN del growth: 83; HUVEC prolif 384: 91

What do the screens show for `O=C(Nc1ccccn1)C(F)(F)C(F)(F)C(F)(F)C(F)(F)C(=O)Nc1ccccn1`?
HCT116 bCat-KO: 100; PTEN del growth: 100

What do the screens show for `O=C1c2cccc3c([N+](=O)[O-])ccc(c23)C(=O)N1c1ccc(Cl)cn1`?
HCT116 bCat-KO: 1.8*; PTEN del growth: 1.6*

How did CCOC(=O)C1=C(O)/C(=C/c2cc(OC)c(OC)c(OC)c2)SC1=Nc1ccc(OC)cc1 do in these assays?
HCT116 bCat-KO: 86; PTEN del growth: 86

What do the screens show for `COc1ccc(OC)c(NC(=O)c2c(NC(=O)CNCc3ccco3)sc3c2CCC3)c1`?
HCT116 bCat-KO: 90; Lung fibro prol: 78; H69AR inhibit: 16*; PTEN del growth: 79; HUVEC prolif 384: 80

What do the screens show for `COc1ccc(OC(=O)c2cccc([N+](=O)[O-])c2)c(C(=O)/C=C/c2cccs2)c1`?
HCT116 bCat-KO: 88; Lung fibro prol: 93; H69AR inhibit: 3.4*; PTEN del growth: 93; HUVEC prolif 384: 53

What do the screens show for `O=C(COC(=O)CC12CC3CC(CC(Br)(C3)C1)C2)NC(=O)NCc1ccco1`?
HCT116 bCat-KO: 67; Lung fibro prol: 103; H69AR inhibit: 100; PTEN del growth: 84; HUVEC prolif 384: 96

How did COc1ccc2c(c1)CCc1c(C(=O)N3CCOCC3)noc1-2 do in these assays?
HCT116 bCat-KO: 80; Lung fibro prol: 103; H69AR inhibit: 87; PTEN del growth: 81; HUVEC prolif 384: 100

How did CC(C)Cn1cc(C(=O)N2CCN(c3ccccn3)CC2)c2c3ccccc3n(C)c2c1=O do in these assays?
HCT116 bCat-KO: 51; Lung fibro prol: 93; H69AR inhibit: 38*; PTEN del growth: 59; HUVEC prolif 384: 70

What do the screens show for `N#Cc1cc(Oc2cccc3cccnc23)c(-n2nnc3ccccc32)cc1C#N`?
HCT116 bCat-KO: 13; Lung fibro prol: 84; H69AR inhibit: 18*; PTEN del growth: 22; HUVEC prolif 384: 72

What do the screens show for `COc1ccc(-c2csc3nc(C)n(-n4cccc4)c(=O)c23)cc1OC`?
HCT116 bCat-KO: 91; Lung fibro prol: 80; H69AR inhibit: 98; PTEN del growth: 99; HUVEC prolif 384: 68
